In ChEMBL document CHEMBL1153046, “Synthesis and antitumor activity of substituted triazolo[4,3-a]pyrimidin-6-sulfonamide with an incorporated thiazolidinone moiety” (2009):

Experiments:
Assay type in all cases: functional
[1] = system: MDA-MB-231; assay: Growth inhibition of human MDA-MB-231 cells after 48 hrs by sulforhodamine B assay; details: MDA-MB-231, 48 h
Procedure, shortened: (§1)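 NCI 60-cell-line panel. Cells are grown in RPMI1640 with 5% fetal calf serum and 2 mM L-glutamine, seeded at a density set by growth characteristics, and preincubated 24 h. Compound is tested at a minimum of five concentrations at 10-fold dilution, with 48 h continuous exposure. Viability is read by sulforhodamine B protein assay. GI50, TGI and LC50 come from dose-response curves.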

[2] = system: DU-145; assay: Growth inhibition of human DU145 cells after 48 hrs by sulforhodamine B assay; details: DU-145, 48 h; procedure, shortened: as §1
[3] = Growth inhibition of human Hs 578T cells after 48 hrs by sulforhodamine B assay; procedure, shortened: as §1
[4] = system: ACHN; assay: Growth inhibition of human ACHN cells after 48 hrs by sulforhodamine B assay; procedure, shortened: as §1
[5] = system: SNB-19; assay: Growth inhibition of human SNB19 cells after 48 hrs by sulforhodamine B assay; details: SNB-19, 48 h
Procedure, shortened: (§2)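 NCI 60-cell-line panel (nine cancer types), with cells grown in RPMI1640 plus 5% fetal calf serum and 2 mM L-glutamine. Cells are seeded at a density that depends on the line and preincubated 24 h. Compounds are then applied at a minimum of five 10-fold dilutions over a 5-log range with 48 h continuous exposure. Viability is read by SRB protein assay, and GI50 is derived from dose-response curves in units of 10^-5 M.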

[6] = system: 786-0; assay: Growth inhibition of human 786-0 cells after 48 hrs by sulforhodamine B assay; details: 786-0, 48 h; procedure, shortened: as §1
[7] = system: RXF 393; assay: Growth inhibition of human RXF393 cells after 48 hrs by sulforhodamine B assay; details: RXF 393, 48 h; procedure, shortened: as §1
[8] = system: SF-268; assay: Antiproliferative activity against human SF268 cells assessed as cell growth at 100 uM after 48 hrs by alamar blue assay; details: SF-268, 48 h, read-out: Activity
Procedure, shortened: (§3)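 NCI three-cell-line primary screen. Cells are seeded and preincubated in microtiter plates. Compound is added at a single 10^-4 M concentration and cultures are incubated 48 h. The end-point is read with alamar blue. Results are given as percent growth relative to untreated control cells.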

[9] = system: HT-29; assay: Growth inhibition of human HT-29 cells after 48 hrs by sulforhodamine B assay; details: HT-29, 48 h; procedure, shortened: as §1
[10] = system: MCF7; assay: Growth inhibition of human MCF7 cells after 48 hrs by sulforhodamine B assay; details: MCF7, 48 h; procedure, shortened: as §1
[11] = system: MOLT-4; assay: Growth inhibition of human MOLT4 cells after 48 hrs by sulforhodamine B assay; details: MOLT-4, 48 h; procedure, shortened: as §1
[12] = system: T47D; assay: Growth inhibition of human T47D cells after 48 hrs by sulforhodamine B assay; procedure, shortened: as §2
[13] = system: SK-MEL-28; assay: Growth inhibition of human SK-MEL-28 cells after 48 hrs by sulforhodamine B assay; details: SK-MEL-28, 48 h; procedure, shortened: as §1
[14] = system: HL-60(TB); assay: Growth inhibition of human HL-60(TB) cells after 48 hrs by sulforhodamine B assay; details: HL-60, 48 h
Procedure, shortened: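 NCI 60-cell-line panel. Cells were grown in RPMI1640 with 5% fetal calf serum and 2 mM L-glutamine, seeded at a density suited to each line, and preincubated 24 h. Compounds were tested at a minimum of five concentrations at 10-fold dilutions over a 5-log range, with 48 h continuous exposure. Growth was read by sulforhodamine B protein staining, and GI50 was taken from dose-response curves.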

[15] = system: HOP-92; assay: Growth inhibition of human HOP92 cells after 48 hrs by sulforhodamine B assay; details: HOP-92, 48 h; procedure, shortened: as §1
[16] = system: OVCAR-4; assay: Growth inhibition of human OVCAR4 cells after 48 hrs by sulforhodamine B assay; details: OVCAR-4, 48 h; procedure, shortened: as §1
[17] = system: K562; assay: Growth inhibition of human K562 cells after 48 hrs by sulforhodamine B assay; details: K562, 48 h; procedure, shortened: as §1
[18] = system: UACC-257; assay: Growth inhibition of human UACC257 cells after 48 hrs by sulforhodamine B assay; details: UACC-257, 48 h; procedure, shortened: as §2
[19] = system: KM12; assay: Growth inhibition of human KM12 cells after 48 hrs by sulforhodamine B assay; details: KM12, 48 h; procedure, shortened: as §1
[20] = system: SF-268; assay: Growth inhibition of human SF268 cells after 48 hrs by sulforhodamine B assay; details: SF-268, 48 h; procedure, shortened: as §1
[21] = system: NCI-H460; assay: Antiproliferative activity against human NCI-H460 cells assessed as cell growth at 100 uM after 48 hrs by alamar blue assay; details: NCI-H460, 48 h, read-out: Activity; procedure, shortened: as §3
[22] = system: HCT-116; assay: Growth inhibition of human HCT116 cells after 48 hrs by sulforhodamine B assay; details: HCT-116, 48 h; procedure, shortened: as §1
[23] = system: OVCAR-8; assay: Growth inhibition of human OVCAR8 cells after 48 hrs by sulforhodamine B assay; details: OVCAR-8, 48 h; procedure, shortened: as §1
[24] = system: CAKI-1; assay: Growth inhibition of human Caki1 cells after 48 hrs by sulforhodamine B assay; details: CAKI-1, 48 h; procedure, shortened: as §1
[25] = system: OVCAR-3; assay: Growth inhibition of human OVCAR-3 cells after 48 hrs by sulforhodamine B assay; details: OVCAR-3, 48 h; procedure, shortened: as §1
[26] = system: NCI-H322M; assay: Growth inhibition of human NCI-H322M cells after 48 hrs by sulforhodamine B assay; procedure, shortened: as §1
[27] = system: M14; assay: Growth inhibition of human M14 cells after 48 hrs by sulforhodamine B assay; details: M14, 48 h; procedure, shortened: as §1
[28] = system: MDA-MB-435; assay: Growth inhibition of human MDA-MB-435 cells after 48 hrs by sulforhodamine B assay; details: MDA-MB-435, 48 h; procedure, shortened: as §1
[29] = system: NCI-H522; assay: Growth inhibition of human NCI-H522 cells after 48 hrs by sulforhodamine B assay; details: NCI-H522, 48 h; procedure, shortened: as §1
[30] = read-out: LC50 (the source's name)

`COc1ccc(/C=N/c2nc3[nH]nc(C)n3c(=O)c2S(=O)(=O)NN2C(=O)C(CN3CCN(C)CC3)SC2c2ccc(OC)cc2)cc1` (stereo unspecified) gave a GI50 [1] of 12.2 µM, an LC50 (50% lethal concentration) [1] of 88.6 µM and a TGI [1] of 32.9 µM. The GI50 [2] was 11.8 µM, the LC50 (concentration giving 50% net cell kill) [2] was 86.6 µM and the TGI [2] was 32 µM. The GI50 [3] was 13 µM, the LC50 (concentration killing 50% of cells) [3] was 88.7 µM and the TGI [3] was 34 µM. For the same compound, the GI50 [4] was 17.4 µM, the TGI [4] was 34.5 µM and the CC50 [4, 30] was 68.4 µM. For the same compound, the GI50 [5] was 25.7 µM, the TGI [5] was 72.5 µM and the GI50 [6] was 16.2 µM. The TGI [6] was 31.2 µM, the CC50 [6, 30] was 59.9 µM and the GI50 [7] was 10.2 µM. The TGI [7] was 31.1 µM, the CC50 [7, 30] was 95.1 µM and the growth at 100 µM [8] was 18%. For the same compound, the GI50 [9] was 34.7 µM, the GI50 [10] was 15.3 µM and the TGI [10] was 47.8 µM. The GI50 [11] was 17.8 µM, the TGI [11] was 58.9 µM and the CC50 [11, 30] was > 100 µM. For the same compound, the GI50 [12] was 31.2 µM, the TGI [12] was 89.4 µM and the GI50 [13] was 30.3 µM. For the same compound, the TGI [13] was 78.2 µM, the GI50 [14] was 28.2 µM and the LC50 [14] was > 100 µM. The TGI [14] was 86.8 µM, the GI50 [15] was 17.8 µM and the LC50 [15] was 74.2 µM. For the same compound, the TGI [15] was 36.4 µM, the GI50 [16] was 23.3 µM and the LC50 [16] was 96.5 µM. It also gave a TGI [16] of 47.4 µM, a GI50 [17] of 13 µM and an LC50 [17] of 63.3 µM. For the same compound, the TGI [17] was 28.7 µM, the GI50 [18] was 21.6 µM and the LC50 [18] was 92.3 µM. For the same compound, the TGI [18] was 44.7 µM, the GI50 [19] was 24.8 µM and the GI50 [20] was 17.7 µM. The TGI [20] was 42 µM, the CC50 [20, 30] was 99.6 µM and the growth at 100 µM [21] was 0%. It also gave a GI50 [22] of 5.89 µM, an LC50 (concentration killing 50% of cells) [22] of 71.5 µM and a TGI [22] of 47.2 µM. It also gave a GI50 [23] of 7.82 µM, a TGI [23] of 47.2 µM and a GI50 [24] of 20.9 µM. The LC50 (50% lethal concentration) [24] was 77.8 µM, the TGI [24] was 40.3 µM and the GI50 [25] was 21.5 µM. It also gave an LC50 (concentration killing 50% of cells) [25] of 75.3 µM, a TGI [25] of 40.2 µM and a GI50 [26] of 21.1 µM. It also gave a TGI [26] of 51.1 µM, a GI50 [27] of 17 µM and an LC50 (concentration killing 50% of cells) [27] of 78 µM. For the same compound, the TGI [27] was 36.5 µM, the GI50 [28] was 24.1 µM and the TGI [28] was 64.6 µM. For the same compound, the GI50 [29] was 21.9 µM and the TGI [29] was 47.7 µM.
